Assays:
Format in all cases: functional
[1] = system: Staphylococcus; assay: Antibacterial activity against methicillin-resistant coagulase-negative unspeciated Staphylococcus clinical isolate by broth microdilution method
Summary of the method: (§1)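 MICs by CLSI broth microdilution in frozen trays pre-loaded with serial dilutions of each agent. Quality-control strains run in parallel: E. faecalis ATCC 29212 and ATCC 51299, S. aureus ATCC 29213, S. pneumoniae ATCC 49619. Comparator susceptibility categories follow CLSI breakpoints. Methicillin resistance in staphylococci assigned from the oxacillin MIC.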

[2] = system: Staphylococcus haemolyticus; assay: Antibacterial activity against methicillin-susceptible coagulase-negative Staphylococcus haemolyticus clinical isolate by broth microdilution method; summary of the method: as §1
[3] = system: Staphylococcus aureus; assay: Antibacterial activity against daptomycin-nonsusceptible Staphylococcus aureus isolate 1171055 by broth microdilution method; summary of the method: as §1
[4] = system: Staphylococcus aureus; assay: Antibacterial activity against daptomycin-nonsusceptible Staphylococcus aureus isolate 1176127 by broth microdilution method; summary of the method: as §1
[5] = system: Enterococcus faecium; assay: Antibacterial activity against vancomycin- and teichoplanin-nonsusceptible Enterococcus faecium clinical isolate by broth microdilution method; summary of the method: as §1
[6] = system: Staphylococcus; assay: Antibacterial activity against daptomycin-nonsusceptible coagulase-negative Staphylococcus isolate 1285835 by broth microdilution method
Summary of the method: (§2)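 MIC by CLSI broth microdilution in frozen microtiter trays holding serial dilutions of each agent, prepared from standard laboratory powders. E. faecalis ATCC 29212 and ATCC 51299, S. aureus ATCC 29213 and S. pneumoniae ATCC 49619 run in parallel as quality-control strains. Comparator susceptibility interpreted with CLSI breakpoints.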

[7] = system: Streptococcus mitis; assay: Antibacterial activity against Streptococcus mitis clinical isolate by broth microdilution method; summary of the method: as §2
[8] = system: Streptococcus agalactiae; assay: Antibacterial activity against Streptococcus agalactiae clinical isolate by broth microdilution method; summary of the method: as §2
[9] = system: Staphylococcus simulans; assay: Antibacterial activity against methicillin-resistant coagulase-negative Staphylococcus simulans clinical isolate by broth microdilution method; summary of the method: as §1
[10] = system: Staphylococcus xylosus; assay: Antibacterial activity against methicillin-resistant coagulase-negative Staphylococcus xylosus clinical isolate by broth microdilution method; summary of the method: as §1
[11] = Antibacterial activity against Streptococcus sp. Group C clinical isolate by broth microdilution method; summary of the method: as §2
[12] = system: Streptococcus sp.; assay: Antibacterial activity against Streptococcus sp. clinical isolate by broth microdilution method
Summary of the method: (§3)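 MIC by CLSI broth microdilution in frozen microtiter trays holding serial dilutions of each agent, prepared from standard laboratory powders. Comparator susceptibility interpreted with CLSI breakpoints.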

[13] = system: Streptococcus sp.; assay: Antibacterial activity against Streptococcus sp. Group F clinical isolate by broth microdilution method; summary of the method: as §3
[14] = system: Staphylococcus aureus; assay: Antibacterial activity against methicillin-susceptible Staphylococcus aureus clinical isolate by broth microdilution method; summary of the method: as §1
[15] = system: Staphylococcus warneri; assay: Antibacterial activity against methicillin-resistant coagulase-negative Staphylococcus warneri clinical isolate by broth microdilution method; summary of the method: as §1
[16] = system: Streptococcus sanguinis; assay: Antibacterial activity against Streptococcus sanguinis clinical isolate by broth microdilution method; summary of the method: as §2
[17] = system: Staphylococcus epidermidis; assay: Antibacterial activity against methicillin-resistant coagulase-negative Staphylococcus epidermidis clinical isolate by broth microdilution method; summary of the method: as §1
[18] = system: Staphylococcus capitis; assay: Antibacterial activity against daptomycin-nonsusceptible Staphylococcus capitis isolate 1285355 by broth microdilution method; summary of the method: as §2
[19] = system: Enterococcus faecalis; assay: Antibacterial activity against vancomycin-susceptible Enterococcus faecalis clinical isolate by broth microdilution method; summary of the method: as §1
[20] = system: Staphylococcus aureus; assay: Antibacterial activity against daptomycin-nonsusceptible Staphylococcus aureus isolate 1171063 by broth microdilution method; summary of the method: as §1
[21] = system: Staphylococcus capitis; assay: Antibacterial activity against methicillin-resistant coagulase-negative Staphylococcus capitis clinical isolate by broth microdilution method; summary of the method: as §1
[22] = system: Staphylococcus hominis; assay: Antibacterial activity against methicillin-resistant coagulase-negative Staphylococcus hominis clinical isolate by broth microdilution method; summary of the method: as §1
[23] = system: Streptococcus constellatus; assay: Antibacterial activity against Streptococcus constellatus clinical isolate by broth microdilution method; summary of the method: as §2
[24] = system: Enterococcus faecalis; assay: Antibacterial activity against vancomycin- and teichoplanin-nonsusceptible Enterococcus faecalis clinical isolate by broth microdilution method; summary of the method: as §1
[25] = system: Mammaliicoccus sciuri; assay: Antibacterial activity against methicillin-susceptible coagulase-negative Staphylococcus sciuri clinical isolate by broth microdilution method; summary of the method: as §1

CCCCCCCCCC(=O)N[C@@H](Cc1c[nH]c2ccccc12)C(=O)N[C@H](CC(N)=O)C(=O)N[C@@H](CC(=O)O)C(=O)N[C@@H]1C(=O)NCC(=O)N[C@@H](CCCN)C(=O)N[C@@H](CC(=O)O)C(=O)N[C@H](C)C(=O)N[C@@H](CC(=O)O)C(=O)NCC(=O)N[C@H](CO)C(=O)N[C@@H]([C@H](C)CC(=O)O)C(=O)N[C@@H](CC(=O)c2ccccc2N)C(=O)O[C@@H]1C
0.06 µg/mL: MIC50 [11] | MIC50 [13]
4 µg/mL: MIC90 [5]
> 1 µg/mL: MIC [3] | MIC [4] | MIC [6] | MIC [18] | MIC [20]
2 µg/mL: MIC50 [5]
0.25 µg/mL: MIC50 [7] | MIC50 [8] | MIC90 [8] | MIC90 [11] | MIC50 [12] | MIC90 [13] | MIC50 [16] | MIC50 [23]
1 µg/mL: MIC90 [1] | MIC90 [2] | MIC90 [7] | MIC90 [9] | MIC90 [10] | MIC90 [12] | MIC90 [15] | MIC90 [16] | MIC90 [17] | MIC50 [19] | MIC90 [19] | MIC90 [21] | MIC90 [22] | MIC90 [23] | MIC90 [24]
0.5 µg/mL: MIC50 [1] | MIC50 [2] | MIC50 [9] | MIC50 [10] | MIC50 [14] | MIC90 [14] | MIC50 [15] | MIC50 [17] | MIC50 [21] | MIC50 [22] | MIC [24] | MIC50 [24] | MIC50 [25]

Source: ChEMBL document CHEMBL1255376, “Comparative surveillance study of telavancin activity against recently collected gram-positive clinical isolates from across the United States” (2008)
